Assay outcomes deposited in PubChem BioAssay by several laboratories.
APP 5'UTR act – APP 5'UTR luciferase reporter activation | SH-SY5Y APP 5'UTR luciferase reporter, luminescence; zero percent = DMSO vehicle wells | activation, % at 2 µM | 190,000 tested, 1% active | AID 1276;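 active = activation above a set limit, based on mean plus 3 SD of controls, cut at about 140% in these data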
NF-kB neuron act – compounds increasing NF-kB expression in human neuronal cells. 190,000 tested, 1.6% active. fold change at 12.5 µM. NF-kB reporter expression; active compounds read high; in the data active = fold change above about 3.3
FLuc inh counter – Photinus pyralis luciferase inhibition counter-screen | P08659 | AID 1006 | inhibition, % at 10 µM | ATPLite firefly luciferase biochemical luminescence, 10 min | 200,000 tested, 1.5% active;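 active = inhibition above about 50% when tested at 10 µM, limit read from the data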
Target sequence (P08659 whole entry, looked up): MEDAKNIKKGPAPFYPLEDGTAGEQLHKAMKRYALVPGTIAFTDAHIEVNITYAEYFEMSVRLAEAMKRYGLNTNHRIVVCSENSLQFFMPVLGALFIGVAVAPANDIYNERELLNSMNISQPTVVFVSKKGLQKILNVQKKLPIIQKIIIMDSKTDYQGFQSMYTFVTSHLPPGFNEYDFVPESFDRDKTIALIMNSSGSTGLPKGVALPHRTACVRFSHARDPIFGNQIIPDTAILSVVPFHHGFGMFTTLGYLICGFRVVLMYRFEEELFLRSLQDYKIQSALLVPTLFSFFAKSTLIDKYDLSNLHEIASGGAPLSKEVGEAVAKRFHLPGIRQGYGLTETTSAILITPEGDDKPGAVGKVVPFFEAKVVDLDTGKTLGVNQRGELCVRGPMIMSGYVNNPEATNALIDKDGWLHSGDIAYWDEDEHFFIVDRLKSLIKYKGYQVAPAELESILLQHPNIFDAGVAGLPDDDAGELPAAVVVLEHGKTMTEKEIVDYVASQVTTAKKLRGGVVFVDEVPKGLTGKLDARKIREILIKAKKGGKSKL
STAT1 act – STAT1 signaling activation; 200,000 tested, 2.6% active; activation (% of control), % at 5.5 µM; AID 932; NIH 3T3 STAT1-luciferase reporter, IFN-gamma, luminescence; 100% = IFN-gamma alone, no compound;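 active = activation above the screen-wide mean activation plus 3 SD, cut at about 130% in these data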;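 note: raw ratio to IFN-gamma control signal so 100% means no change and 0% no light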
FLuc act counter – affects firefly luciferase, flagging false hits in luciferase stimulation screens. P08659. ATPlite luciferase biochemical, luminescence, 10 min; 0 = ATP-free wells, 1 = DMSO control. activation factor at 10 µM. 200,000 tested, under 10 active;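 active = luciferase activation factor, scaled between plate controls, of at least 2 with compound at 10 µM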
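assay system = Luciferase/luciferin detection reagent, cell-free biochemical luciferase assay | also added = ATP substrate | times = 10 min post-reagent at room temperature | measured by = luminescence from luciferase reaction | measure = luciferase activation, seen as luminescence increase over controls | benchmarks = low control with PBS replacing ATP, high control enzyme plus ATP without compound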
Starred values were filed as active, the others as inactive; nt = no result given. Rows were chosen to be rich in hits. Some 4.1% of all compounds tested hit in one or more screens of this group.

SMILES	APP 5'UTR act	NF-kB neuron act	FLuc inh counter	STAT1 act	FLuc act counter
Cc1cc(-c2cccs2)n[nH]1	19.9	0.97	-0.2	98.9	1
Cc1ccc(C(=O)CC(=O)c2cc(Cl)ccc2O)cc1	121.7	4.26*	4.2	126.6	1
C=CCOc1ccc(/C=C/C(C)=N\O)cc1	91.6	4.19*	60.9*	131.9*	0.4
CC1CCN(C2=NC(=O)/C(=C/c3cn(-c4ccccc4)nc3-c3cccc(S(=O)(=O)N(C)C)c3)S2)CC1	15.3	0.78	6.4	100.6	0.9
Cc1cc(C)cc(C(=O)O/N=C(\N)c2ccc(Br)cc2)c1	5.1	1.15	-0.7	101.5	1
CCc1ccc(OCc2nc(-c3ccccn3)no2)c(Br)c1	181.0*	3.16	54.6*	99.8	0.5
COc1ccccc1C(=O)NNC(=S)NC(=O)c1ccco1	-2.4	1.23	7.9	93.0	0.9
O=C(NNC(=O)c1cc(-c2ccccc2)n(-c2ccccc2)n1)c1cccc([N+](=O)[O-])c1	18.6	1.2	-0.3	97.7	1
c1nnc(-c2ccc3c(c2)OCO3)o1	16.1	1.24	-4.3	104.4	1
O=C(N/N=C/c1cccs1)c1cc(-c2cccc3ccccc23)n[nH]1	23.0	1.49	2.8	124.2	1
Cc1csc(SCC(=O)Nc2ncc(Cl)c(C)c2Cl)n1	5.1	1.3	4.5	100.7	1
COC(=O)c1ccccc1NC(=O)C1CC=CCC1C(=O)O (stereo not drawn)	3.5	1.33	-9.9	100.1	1.1
Brc1ccc(-c2nnc(-c3ccc4c(c3)OCO4)o2)o1	5.0	3.95*	60.4*	115.2	0.4
Cc1ccc(OC(=O)c2cccc(S(=O)(=O)N3CCCC3)c2)c(-n2nc3ccccc3n2)c1	113.2	3.54*	-2.3	119.6	1
Cc1cc2n(n1)SC(Nc1ccccc1)N2 (stereo not drawn)	6.9	1.24	7.0	105.1	0.9
O=C(Nc1ccc2oc(-c3ccccc3)nc2c1)c1ccccc1F	102.3	2.82	18.3	145.5*	0.8
CN(C)C(/C=C/Nc1cccc([N+](=O)[O-])c1)=C(C#N)C#N	4.7	1.22	1.9	103.6	1
Nc1ccc(C(=O)OCc2nc3c(ccc4ccccc43)[nH]2)cc1	92.3	2.36	-1.8	150.9*	1
Nc1c(C(=O)Nc2ccc(F)cc2)sc(=S)n1-c1ccccc1F	57.9	1.66	7.5	130.9*	0.9
Cc1ccccc1OCC(=O)Nc1nc2ccccc2[nH]1	114.5	2.11	83.7*	136.3*	0.2
O=C(CSc1ccccc1)Nc1ccc(-c2nc3ccccc3[nH]2)cc1	93.5	1.86	37.9	131.2*	0.6
C=CCn1c(C)cc(C2=NNC(=Nc3ccc(C)cc3)SC2)c1C	14.1	0.92	2.0	121.1	1
Cc1cc(NC(=O)CSc2nnc(N)s2)c([N+](=O)[O-])cc1C	8.5	1.2	-4.7	96.6	1
CN1CC(=O)N(CC(=O)Nc2ccc3c(c2)CCC3)C1=O	27.7	1.13	-4.1	98.8	1
O=C(CC12CC3CC(CC(C3)C1)C2)NCC(c1ccc(F)cc1)N1CCOCC1 (stereo not drawn)	1.0	1.19	-0.5	88.9	1
SMILES	APP 5'UTR act	NF-kB neuron act	FLuc inh counter	STAT1 act	FLuc act counter
CC1CCN(CCCCOc2ccc(C(=O)c3ccccc3)cc2)CC1	10.3	0.91	-5.1	97.2	1.1
CCOC(=O)c1cnc(SC2CCc3ccccc3C2=O)nc1N (stereo not drawn)	20.0	0.55	-4.2	110.2	1
COc1cccc(-c2noc(-c3cccs3)n2)c1	114.5	8.43*	50.2*	138.7*	0.5
Nc1ccc2c(c1)C/C(=C/c1ccco1)C2=O	188.6*	1.02	87.4*	210.2*	0.1
NC(=O)c1ccccc1NC(=O)/C=C/c1ccccc1	103.6	3.57*	82.3*	129.3*	0.2
S=c1nc(-c2ccccc2)oc2c1CCCC2	76.1	3.97*	28.6	131.7*	0.7
CN(C)c1ccc(C(=S)NCc2ccco2)cc1	96.9	8.07*	3.4	133.7*	1
O=c1c(Cl)c(N2CCCCC2)cnn1-c1nc2ccccc2[nH]1	97.0	0.44	96.9*	34.7	0
Cc1noc(NS(=O)(=O)c2ccc(NC(=O)CSc3nc4ccccc4s3)cc2)c1C	1.8	1.07	6.5	100.9	0.9
O=C(Nc1ccc(N2CCOCC2)c(Cl)c1)c1c(F)c(F)c(F)c(F)c1F	5.7	0.78	-0.5	108.2	1
CC(C)c1ccc(/C=C/C(=O)NC2=NCCS2)cc1	221.5*	3.15	67.3*	94.6	0.3
Cc1nc2c(C(=O)N3CCN(C)CC3)cnn2c(C)c1Cc1ccc(Cl)cc1	nt	0.87	-3.7	94.8	1
O=c1c2ccccc2nnn1COc1ccc(F)cc1Cl	24.9	2.33	7.7	143.8*	0.9
COC(=O)c1nn(-c2ccc3c(c2)CCN3C(C)=O)cc1O	-22.8	0.91	94.2*	88.8	0.1
